{"source": "paper PMC4830347", "about": "(Journal of the American Chemical Society, 2016)", "key": {"HeLa cells": {"tested_on": "HeLa cells", "test": "MTT cell viability assay, HeLa cells", "assay_type": "cell-based", "procedure,_shortened": "(§1)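 HeLa or Saos-2 cells seeded at 1 × 10^4 cells/well and incubated 48 h with test compound in culture medium (200, 300, 400 μM) before MTT read-out; IC50 after 48 h. Inhibitor experiments used test compound at 500 μM for 48 h with or without l-Phe (3 mM) or levamisole (1 mM). Separately, exogenous ALP (5 U/mL) was added together with test compound.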"}, "Saos-2 cells": {"tested_on": "Saos-2 cells", "test": "MTT cell viability assay, Saos-2 cells", "assay_type": "cell-based", "details": "Saos-2, six precursors 500 μM, 48 h", "procedure,_shortened": "as §1"}}, "data": [{"smiles": "c1ccc(C2CN3CCSC3=N2)cc1", "note": "(single isomer, unassigned; (-)) [(−)-tetramisole]", "values": [{"measurement": "rescue of precursor-treated cells by TNAP inhibitor", "setting": "HeLa cells; HeLa, six precursors 500 μM, inhibitor 1 mM, 48 h", "value": "hardly rescues HeLa cells"}, {"measurement": "rescue of precursor-treated cells by TNAP inhibitor", "setting": "Saos-2 cells; inhibitor 1 mM", "value": "significantly increases the cell viability"}]}, {"smiles": "N[C@@H](Cc1ccccc1)C(=O)O", "note": "[L-Phe, L-phenylalanine]", "values": [{"measurement": "cell compatibility", "setting": "HeLa cells; 3 mM, cell culture", "value": "cell compatible"}, {"measurement": "rescue of precursor-treated cells by PLAP inhibitor", "setting": "Saos-2 cells; L-Phe 3 mM", "value": "hardly rescue the Saos-2 cells at all"}]}]}
